In PubChem BioAssay:

molecular target: Muscarinic acetylcholine receptor M4 (Homo sapiens) (UniProt P08173); assay: M4-linked GIRK flux change, two-sided – cell-based, HEK293 M4/GIRK, thallium flux, BTC-AM, M4 allosteric agonist project, primary screen (AID 625); conditions: at 10 µM, actives lie on both sides;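 further: thallium influx through GIRK channels coupled to M4 in HEK293 cells with BTC-AM dye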
Method in brief: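 Material: M4/GIRK1/GIRK2 stable HEK293 cell line. Medium: pH 7.3 thallium assay buffer. Dosing: single compound concentration, 10 µM final. Schedule: 1 h dye loading, 2 min kinetic read. Measured by: kinetic fluorescence with BTC-AM dye. Read-out: post-addition slope, 15–24 s, of baseline-normalized fluorescence. Benchmarks: carbachol and DMSO controls.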

Sequence of Muscarinic acetylcholine receptor M4 (Homo sapiens) (P08173 whole entry, looked up): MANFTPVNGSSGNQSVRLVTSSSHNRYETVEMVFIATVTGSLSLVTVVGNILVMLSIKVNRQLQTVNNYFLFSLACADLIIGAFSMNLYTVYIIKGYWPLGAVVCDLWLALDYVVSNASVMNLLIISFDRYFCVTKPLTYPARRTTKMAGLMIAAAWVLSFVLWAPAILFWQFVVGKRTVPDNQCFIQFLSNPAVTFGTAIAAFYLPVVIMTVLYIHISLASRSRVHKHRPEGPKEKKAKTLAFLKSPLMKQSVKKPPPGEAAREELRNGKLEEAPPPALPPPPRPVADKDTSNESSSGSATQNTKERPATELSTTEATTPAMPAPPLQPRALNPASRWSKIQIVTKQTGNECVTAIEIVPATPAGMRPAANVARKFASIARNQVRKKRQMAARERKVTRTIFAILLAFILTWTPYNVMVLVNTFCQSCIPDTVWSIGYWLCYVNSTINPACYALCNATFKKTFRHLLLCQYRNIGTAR

Fluorescence slope, inactive:
CCc1nnc(NC(=O)OCc2ccccc2)s1 0.00857
O=C(C1CC1)N(Cc1ccco1)c1nc(-c2ccccc2)cs1 0.00828
Cc1ccccc1OCCN1C(=O)NC2(CCc3ccccc32)C1=O (stereo unspecified) 0.00542
COc1ccc(OC(C)C(=O)N2CC(C)OC(C)C2)cc1 (stereo unspecified) 0.00556
CCOC(=O)C(C)On1c(SC(C)C(=O)OCC)nc2ccccc2c1=O (stereo unspecified) 0.0065
O=C(COC(=O)Cc1cccc(C(F)(F)F)c1)NCC1CCCO1 (stereo unspecified) 0.00505
CCCc1[nH]nc2c1C(c1cccc(OC(=O)c3ccco3)c1)C(C#N)=C(N)O2 (stereo unspecified) 0.00951
CS(=O)(=O)N(CC(=O)N1CCN(c2cccc(Cl)c2)CC1)C1CCCCC1 0.00576
Clc1ccccc1OCc1nn2c(-c3ccncc3)nnc2s1 0.00567
Cc1cccc(N2CCN(C(=O)c3cc4c(=O)[nH]c5ccccc5c4n3C)CC2)c1C 0.00424
N#CC(C(=O)C1CCCCC1)c1nc2ccccc2[nH]1 (stereo unspecified) 0.00531
Cc1nc2ccccc2c2oc(C(=O)NCc3ccccn3)cc12 0.00573
COCCN(CC(=O)NC1CCCCC1)C(=O)CSc1nc2ccccc2o1 0.00558
Cc1ncoc1C(=O)Nc1cccc(Cl)c1C 0.00599
COc1cccc(OC)c1C(=O)N1CCOCC1 0.00602
COC(=O)c1ccccc1NC(=O)c1noc2c1CC(C(C)(C)C)CC2 (stereo unspecified) 0.00974
